Only some compounds are listed: those with a hit (about 2.6% of all), similar ones and a draw of the others.
DENV2 CPE rescue = inhibitors of DENV2 cytopathic effect; AID 651640; actives 1.7% (n = 350,000); DENV2-infected cells, cytopathic effect rescue, plate reader; CPE inhibition, % at 9.99 µM; in the data active means CPE inhibition above about 20%, passing the limit was not always enough; tested in BHK-21 cells;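 further: 0% = median of neutral control wells and 100% = median of positive control wells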
miR122 inh = inhibitors of miR-122 in Huh7 cells | Huh7 miR-122 Renilla luciferase sensor, 48 h; neutral wells = 0, positive control = 100 | activation (reporter increase), % at 12.5 µM | actives 0.3% (n = 340,000);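 active means mean replicate activation score at least 90 and every replicate individually at or above 90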;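 further: higher luciferase means less miR-122 activity so hits act as miR-122 inhibitors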
GSIS activator = primary screen for activators of insulin secretion dependent on glucose, INS-1E cells, GLuc reporter luminescence | INS-1E GLuc reporter insulin secretion, 2-3 h | activation, % at 16.6 µM | actives 0.61% (n = 370,000) | AID 743287;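 active means lowest replicate activation of at least 40%, so every replicate reaches that level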;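 further: 0% = median of neutral control wells and 100% = median of IBMX positive control wells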
ERAP1 inh = inhibitors of human ERAP1 aminopeptidase; recombinant ERAP1, Leu-AMC fluorescence, 60 min; inhibition, % at 10.7 µM; actives 0.15% (n = 340,000);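 active means mean replicate inhibition of at least 30%, or all replicates individually reaching that 30% level; inactive means mean below 30% and not every replicate reaching it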;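 further: 0% = neutral control wells and 100% = L-leucinethiol positive control wells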
F508del corr = correctors of CFTR F508del function in bronchial epithelial cells | CFBE cells, YFP halide quenching; stimulated with forskolin plus potentiator P3; % fluorescence drop versus neutral controls | activity (quench increase), % at 7.58 µM | actives 0.36% (n = 350,000);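 active means mean added fluorescence quench of at least 8% versus neutral control, with both replicates also reaching 8%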;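 further: cells transiently co-express mutant CFTR-F508del with the halide-sensitive YFP; corrector assay measuring rescue of mutant channel to the surface after 24 h compound exposure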
E-selectin induc = induces E-selectin expression in human endothelial cells; actives 0.37% (n = 260,000); P16581; activation, % at 7.58 µM; HUVEC E-selectin immunofluorescence imaging; normalized: neutral wells 0, TNF-alpha wells 100; AID 686992;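 active means mean E-selectin-positive cell signal at least 10% of the positive control, reached in at least 60% of replicates, without over 20% cell loss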
Target sequence (P16581 whole entry, looked up): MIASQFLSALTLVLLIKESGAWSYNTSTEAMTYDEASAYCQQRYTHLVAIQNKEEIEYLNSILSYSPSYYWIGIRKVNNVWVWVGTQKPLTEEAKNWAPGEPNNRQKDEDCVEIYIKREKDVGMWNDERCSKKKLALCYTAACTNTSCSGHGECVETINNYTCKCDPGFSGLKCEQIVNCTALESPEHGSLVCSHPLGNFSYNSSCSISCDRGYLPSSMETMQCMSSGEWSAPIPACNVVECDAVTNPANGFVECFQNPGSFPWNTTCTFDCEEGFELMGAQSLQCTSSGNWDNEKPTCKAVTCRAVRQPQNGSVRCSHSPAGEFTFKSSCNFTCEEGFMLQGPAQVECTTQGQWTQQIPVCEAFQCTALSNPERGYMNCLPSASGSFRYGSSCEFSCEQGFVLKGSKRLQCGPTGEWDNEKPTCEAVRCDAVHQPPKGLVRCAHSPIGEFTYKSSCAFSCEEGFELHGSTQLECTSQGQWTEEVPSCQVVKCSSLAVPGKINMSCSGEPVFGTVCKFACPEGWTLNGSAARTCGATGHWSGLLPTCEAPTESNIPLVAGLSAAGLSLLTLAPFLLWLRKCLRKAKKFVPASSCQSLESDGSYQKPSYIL
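System: HUVEC, human umbilical vein endothelial cells; quantity: 3,000 cells/well; buffer or medium: EGM-2 medium, gelatin-coated wells; dosing: single-point compound dose; detection: immunofluorescence imaging; evaluation: % PE-positive cells; benchmarks: TNF-alpha, DMSO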
* = called active by the depositor; . = no result shown; ! = not active in a repeat; [ ] = remark or other dose.

SMILES | DENV2 CPE rescue | miR122 inh | GSIS activator | ERAP1 inh | F508del corr | E-selectin induc
CCS(=O)(=O)N1CCCCN2[C@H](CO)[C@@H](c3ccc(C#Cc4ccccc4OC)cc3)[C@@H]2C1 | 3.3 | -1.1[16.7 µM] | 11.4 | -0.6 | -1.6 | -0.5
Cc1noc(C)c1S(=O)(=O)N(C)C[C@H]1OCCCC[C@@H](C)Oc2ccc(NC(=O)NC3CCCCC3)cc2C(=O)N([C@H](C)CO)C[C@@H]1C | 5.8 | 10.9[16.7 µM] | -11.2 | 1.1 | -1.1 | -0.3
COCC(=O)N1CC2(C1)[C@@H](c1ccc(-c3ccccc3)cc1)[C@@H](CO)N2C(=O)COC | -3.1 | . | -1.4 | -1.1 | 1.0 | -0.3
COc1cc(CC2C(=O)Nc3ccccc32)cc(C)c1O (stereo unspecified) | 6.0 | . | . | -0.5 | -1.5 | 52.3*
O=C1OC(=O)c2c(Br)c(Br)c(Br)c(Br)c21 | 38.9* | -1.7 | 16.3 | -3.0 | 0.6 | .
CC1CC(C)CN(C(=O)COC(=O)c2ccc([N+](=O)[O-])o2)C1 (stereo unspecified) | -2.8 | 0.2 | 5.5 | -1.5 | 3.0 | -0.6
CO[C@@H]1CN(C)C(=O)c2ccc(NC(=O)CC(F)(F)F)cc2OC[C@H](C)N(C(=O)C2CCOCC2)C[C@H]1C | -2.3 | . | . | -1.7 | -7.6 | .
CCOC(=O)N1CCN(c2c(N3CCOCC3)c(=O)c2=O)CC1 | -0.2 | -7.7 | 0.8 | 4.0 | -1.1 | 203.5*
COc1ccc(CN(C)C[C@H]2Oc3ccc(NC(=O)NC(C)C)cc3CC(=O)N([C@H](C)CO)C[C@H]2C)cc1 | -8.4 | 0.9[16.7 µM] | 2.1 | 1.3 | -1.3 | -5.5
O=C(NCC[C@@H]1CC[C@@H](NC(=O)C2CCOCC2)[C@@H](CO)O1)Nc1ccc(Cl)cc1 | 37.6* | . | -0.1 | 3.8 | -0.1 | -0.3
COc1cc(OC)c2c(-c3cccc(-c4ccc(OC)c(F)c4)c3)cc(=O)oc2c1 | -2.1 | . | -19.7 | . | 8.5* | -5.5
CC1CCCCC12NC(=O)N(CC(=O)NCc1cccs1)C2=O (stereo unspecified) | 28.9* | -0.8 | 5.6 | -0.9 | 3.7 | -0.2
COc1ccc(/C=C/C(=O)O)cc1COc1cccc(C)c1 | . | -3.7 | 47.0* | . | . | 0.3
CN(C)CCNc1ccc2ncn3c4ccc(O)cc4c(=O)c1c23 | 12.1 | . | . | 33.3* | 20.8* | .
COc1ccc(S(=O)(=O)Nc2ccc3c(c2)C(=O)N([C@H](C)CO)C[C@@H](C)[C@@H](CN(C)S(C)(=O)=O)OCCCC[C@@H](C)O3)cc1 | 49.0* | -6.5[16.7 µM] | 2.8 | 1.5 | -1.5 | 0.0
CCn1c(-c2nn(-c3ccccc3)ccc2=O)n[nH]c1=S | -7.7 | . | -8.4 | 6.9 | -2.2 | .
O=C(/C=C/c1ccccc1)N1CCOCC1 | 3.0 | -8.0 | 11.4 | 2.7 | 0.5 | 0.0
Cc1nc(NCc2ccc3c(c2)OCO3)c2nnn(Cc3ccccc3)c2n1 | . | 7.5 | 50.1* | . | . | .
CN1C2=NCCN2C(=O)c2cc(Cl)ccc21 | 2.0 | . | 14.5 | 110.9* | -0.6 | .
c1ccc2nc3c(nc2c1)c1ccccc1n3CCN1CCOCC1 | . | -4.1 | 71.6* | . | . | .
Cc1cc(C)nc(N/C(=N\S(=O)(=O)Cc2ccccc2)Nc2ccccc2Br)n1 | . | 179.9* | -0.8 | . | . | -0.1
C=C1C(=O)O[C@@H]2[C@H]1[C@@H](OC(=O)/C(C)=C/C)C/C(C)=C\C(=O)/C=C(\C)[C@@H]2O | -19.8 | -11.3 | 48.2 | 2.4 | 9.7* | -0.3
Cn1c(=O)oc2cc(S(=O)(=O)Nc3cccc(C(=O)O)c3)ccc21 | . | -1.7 | . | . | . | .
CCCC#Cc1ccc2c(c1)O[C@@H](CN(C)C(=O)c1ccccn1)[C@@H](C)CN([C@H](C)CO)S2(=O)=O | -9.1 | 3.2[16.7 µM] | -6.1 | 1.2 | 1.1 | 10.5
Cc1cc(C)nc(NC(=O)c2ccc(Cl)cc2Cl)n1 | 1.9 | -2.5 | 68.1* | -1.9 | 1.4 | .
SMILES | DENV2 CPE rescue | miR122 inh | GSIS activator | ERAP1 inh | F508del corr | E-selectin induc
O=S(=O)(c1ccccc1)N1CC2(C1)[C@@H](c1ccccc1)[C@@H](CO)N2CC1CCCC1 | 26.9* | . | 14.3 | 1.5 | -4.7 | .
COc1cc2c(c(OC)c1OC)-c1ccc(OC)c(=O)cc1C(NC(C)=O)CC2 (stereo unspecified) | -3.3 | . | 3.9 | 2.1 | 0.5 | .
C[C@H](CO)N1C[C@H](C)[C@@H](CN(C)CC2CCCCC2)OCCCC[C@H](C)Oc2ccc(NS(=O)(=O)c3ccc(F)cc3)cc2C1=O | -6.9 | -12.1[16.7 µM] | -4.3 | 1.1 | 0.2 | 0.1
CCC(=O)Nc1ccc2c(c1)C(=O)N(C)C[C@@H](OC)[C@H](C)CN(Cc1cncnc1)[C@@H](C)CO2 | . | -1.1[16.7 µM] | 5.8 | . | -0.9 | 0.0
Nc1nc2c(ncn2[C@@H]2O[C@H](C(=O)NCC(c3ccccc3)c3ccccc3)[C@@H](O)[C@H]2O)c(=O)[nH]1 | -5.9 | . | . | 0.5 | -4.8 | -0.3
c1cc(-c2ccc(N3CCOCC3)cc2)n2cnnc2c1 | 24.3* | -2.7 | 6.3 | 6.3 | 1.3 | -0.1
CNC[C@H]1OCCCC[C@@H](C)Oc2ccc(NC(=O)c3ccccc3)cc2C(=O)N([C@H](C)CO)C[C@@H]1C | 12.0 | 1.3[16.7 µM] | 21.7 | 0.1 | -0.7 | 0.0
CC(=O)OCCn1c(C)[n+](CCOC(C)=O)c2cc(Cl)c(Cl)cc21 | 0.2 | . | 15.2 | 0.9 | -0.2 | .
C[C@H](CO)N1C[C@H](C)[C@H](CN(C)S(=O)(=O)c2ccc(F)cc2)OCCCC[C@H](C)Oc2ccc(NC(=O)CCCN(C)C)cc2C1=O | 33.6* | -3.4[16.7 µM] | 3.9 | 0.8 | -1.6 | -0.2
Cc1ccc(CNC(=O)c2cc(-c3ccccc3)n(Cc3cc(C)no3)n2)cc1 | 5.0 | 3.9 | -36.9 | -1.1 | 2.7 | 0.1
O=C(CSc1ncn[nH]1)c1cccc([N+](=O)[O-])c1 | -8.7 | . | -20.6 | -0.6 | 0.0 | 38.3*
CN(CC(=O)Nc1ccc(Cl)cc1)C(=O)CCc1nc2sc3c(c2c(=O)[nH]1)CCCC3 | 30.7* | . | 4.8 | 3.2 | 1.7 | .
COCC(=O)Nc1ccc2c(c1)C(=O)N(C)C[C@H](OC)[C@H](C)CN(C(=O)c1ccccn1)[C@@H](C)CO2 | 65.3* | . | -1.1 | 2.1 | 1.3 | 0.3
C[C@@H]1CCCCO[C@@H](CN(C)C(=O)c2ccccc2)[C@H](C)CN([C@@H](C)CO)C(=O)c2cc(NC(=O)c3ccncc3)ccc2O1 | . | 2.8[16.7 µM] | 5.5 | . | 1.6 | -0.3
CN1[C@H](C(=O)NCCN2CCCCC2)[C@@H](CO)[C@@H]2Cn3c(ccc(-c4ccc(F)cc4)c3=O)[C@@H]21 | -1.8 | 5.3[16.7 µM] | 17.6 | -0.7 | -0.9 | -0.5
C[C@@H]1CN([C@@H](C)CO)C(=O)c2cc(N(C)C)ccc2O[C@H]1CN(C)S(=O)(=O)c1cn(C)cn1 | -4.6 | -7.1[16.7 µM] | 2.1 | 3.6 | -0.6 | -2.2
Cn1nnnc1Sc1ncnc2scc(-c3ccc(Cl)cc3)c12 | 10.7 | -11.7 | 70.4* | 2.3 | -8.0 | -0.1
CC(C)CC#Cc1ccc2c(c1)O[C@H](CN(C)C(=O)Nc1ccccc1F)[C@@H](C)CN([C@H](C)CO)S2(=O)=O | -16.4 | 76.6[16.7 µM] | -15.5 | 0.0 | 7.2 | 0.0
COc1ccc(C2=Nc3ccccc3N(C(=O)c3ccncc3)C2C(=O)NC(C)C)cc1 (stereo unspecified) | 59.5* | . | 8.6 | . | -3.7 | 3.2
Cc1ccccc1S(=O)(=O)N1CC[C@@H]2[C@H]1c1cc(Br)ccc1N(C)[C@H]2CO | 66.3* | 7.8[16.7 µM] | 26.4 | . | 0.5 | -0.4
Cc1noc(C)c1S(=O)(=O)Nc1cccc2c1O[C@H](CN(C)S(=O)(=O)c1ccccc1)[C@H](C)CN([C@H](C)CO)C2=O | 54.3* | -11.8[16.7 µM] | 6.9 | -3.1 | -0.5 | -0.1
O=C(C[C@H]1CC[C@@H](NC(=O)c2ccccc2)[C@H](CO)O1)NCc1ccc(Oc2ccccc2)cc1 | -1.7 | . | -1.0 | -5.3 | -0.2 | 0.1

Compound activity deposited in PubChem by Broad Institute.
